Converted amounts (≈) assume the structure as drawn.
Test system: Staphylococcus aureus
Test: Antibacterial activity against Staphylococcus aureus at 25 ug/ml after overnight incubation by plate colony counting method relative to control
Format: functional
Procedure, shortened: (§1)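 Plate colony counting on nutrient agar. Suspensions made from fresh colonies on NA slants grown 24 h, then serially diluted tenfold in sterile water. Duplicate aliquots of the 10^-5 and 10^-6 dilutions spread on NA plates containing test compound at 25 µg/mL; control plates NA only. Incubated overnight at 35 °C, colonies counted, inhibition given as percentage.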

With `N#Cc1c(-c2ccc(-c3ccccc3)cc2)nc(SCc2ccc(-c3nn4c(-c5ccccc5)nnc4s3)cc2)[nH]c1=O` as the compound, how does the inhibition at 25 µg/mL read?
The inhibition at 25 µg/mL was 68%.

For `CCn1cc(C(=O)O)c(=O)c2cc(F)c(N3CCNCC3)cc21` [NORFLOXACIN], which inhibition at 25 µg/mL is on record?
Its inhibition at 25 µg/mL is 86%.

With `N#Cc1c(-c2c(Cl)cccc2Cl)nc(SCc2ccc(-c3nn4c(-c5ccccc5Cl)nnc4s3)cc2)[nH]c1=O` as the compound, how does the inhibition at 25 µg/mL read?
Its inhibition at 25 µg/mL is 56%.

With `N#Cc1c(-c2ccc(-c3ccccc3)cc2)nc(SCc2ccc(-c3nn4c(-c5c(Cl)cccc5Cl)nnc4s3)cc2)[nH]c1=O` as the compound, how does the inhibition at 25 µg/mL read?
The inhibition at 25 µg/mL was 84%.

Which inhibition at 25 µg/mL does the source give for `N#Cc1c(-c2ccc(Cl)cc2Cl)nc(SCc2ccc(-c3nn4c(-c5ccccc5Cl)nnc4s3)cc2)[nH]c1=O` here?
The inhibition at 25 µg/mL was 85%.

With `N#Cc1c(-c2ccc(Cl)cc2Cl)nc(SCc2ccc(-c3nn4c(-c5ccccc5)nnc4s3)cc2)[nH]c1=O` as the compound, how does the inhibition at 25 µg/mL read?
Its inhibition at 25 µg/mL is 88%.

For `N#Cc1c(-c2ccc(Cl)cc2)nc(SCc2ccc(-c3nn4c(-c5ccccc5)nnc4s3)cc2)[nH]c1=O`, which inhibition at 25 µg/mL is on record?
Its inhibition at 25 µg/mL is 49%.

For `N#Cc1c(-c2ccc(-c3ccccc3)cc2)nc(SCc2ccc(-c3nn4c(-c5ccccc5Cl)nnc4s3)cc2)[nH]c1=O`, which inhibition at 25 µg/mL is on record?
Its inhibition at 25 µg/mL is 83%.

Which inhibition at 25 µg/mL does the source give for `N#Cc1c(-c2ccc(-c3ccccc3)cc2)nc(SCc2ccc(CSc3nc(-c4ccc(-c5ccccc5)cc4)c(C#N)c(=O)[nH]3)cc2)[nH]c1=O` here?
Its inhibition at 25 µg/mL is 87%.

Which inhibition at 25 µg/mL does the source give for `N#Cc1c(-c2ccc(Cl)cc2Cl)nc(SCc2ccc(-c3nn4c(-c5c(Cl)cccc5Cl)nnc4s3)cc2)[nH]c1=O` here?
Its inhibition at 25 µg/mL is 81%.

Which inhibition at 25 µg/mL does the source give for `N#Cc1c(-c2ccccc2Cl)nc(SCc2ccc(-c3nn4c(-c5ccccc5)nnc4s3)cc2)[nH]c1=O` here?
Its inhibition at 25 µg/mL is 46%.

Which inhibition at 25 µg/mL does the source give for `N#Cc1c(-c2c(Cl)cccc2Cl)nc(SCc2ccc(-c3nn4c(-c5c(Cl)cccc5Cl)nnc4s3)cc2)[nH]c1=O` here?
Its inhibition at 25 µg/mL is 82%.

Which inhibition at 25 µg/mL does the source give for `N#Cc1c(-c2ccccc2)nc(SCc2ccc(-c3nn4c(-c5ccccc5)nnc4s3)cc2)[nH]c1=O` here?
Its inhibition at 25 µg/mL is 44%.

Which inhibition at 25 µg/mL does the source give for `N#Cc1c(-c2c(Cl)cccc2Cl)nc(SCc2ccc(-c3nn4c(-c5ccccc5)nnc4s3)cc2)[nH]c1=O` here?
The inhibition at 25 µg/mL was 56%.

Test system: Escherichia coli
Test: Inhibition of Escherichia coli BL21.19 SecA at 10 ug/ml after 30 mins by malachite green dye-based assay relative to control
Procedure, shortened: (§2)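 SecA ATPase from E. coli BL21.19. Reaction contains Tris-HCl buffer (pH 7.6, with KCl, NH4Cl, DTT, Mg(OAc)2), […], […] and sample, diluted with distilled water; water as blank. Incubated 37 °C for 30 min. Malachite green/ammonium molybdate/Triton X-100 colour reagent added, then 34% citrate after 1 min. Absorbance read at 660 nm and inhibition calculated from it.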

For `N#Cc1c(-c2ccc(Cl)cc2Cl)nc(SCc2ccc(-c3nn4c(-c5ccccc5)nnc4s3)cc2)[nH]c1=O`, which inhibition is on record?
The inhibition was 51%.

Test system: not listed separately
Test: Inhibition of Escherichia coli BL21.19 SecA after 30 mins by malachite green dye-based assay
Procedure, shortened: as §2

Which IC50 does the source give for `N#Cc1c(-c2ccc(Cl)cc2Cl)nc(SCc2ccc(-c3nn4c(-c5ccccc5Cl)nnc4s3)cc2)[nH]c1=O` here?
Its IC50 is “Nd(Insoluble)”.

Which IC50 does the source give for `N#Cc1c(-c2ccc(Cl)cc2Cl)nc(SCc2ccc(-c3nn4c(-c5ccccc5)nnc4s3)cc2)[nH]c1=O` here?
The IC50 was 9.7 µg/mL (≈ 16.5 µM).

For `N#Cc1c(-c2ccc(-c3ccccc3)cc2)nc(SCc2ccc(CSc3nc(-c4ccc(-c5ccccc5)cc4)c(C#N)c(=O)[nH]3)cc2)[nH]c1=O`, which IC50 is on record?
The IC50 was 20.8 µg/mL (≈ 29.2 µM).

Test system: Bacillus amyloliquefaciens
Test: Antibacterial activity against Bacillus amyloliquefaciens at 25 ug/ml after overnight incubation by plate colony counting method relative to control
Format: functional
Procedure, shortened: as §1

With `N#Cc1c(-c2ccc(-c3ccccc3)cc2)nc(SCc2ccc(-c3nn4c(-c5ccccc5)nnc4s3)cc2)[nH]c1=O` as the compound, how does the inhibition at 25 µg/mL read?
The inhibition at 25 µg/mL was 58%.

Which inhibition at 25 µg/mL does the source give for `CCn1cc(C(=O)O)c(=O)c2cc(F)c(N3CCNCC3)cc21` [NORFLOXACIN] here?
The inhibition at 25 µg/mL was 89%.

With `N#Cc1c(-c2c(Cl)cccc2Cl)nc(SCc2ccc(-c3nn4c(-c5ccccc5Cl)nnc4s3)cc2)[nH]c1=O` as the compound, how does the inhibition at 25 µg/mL read?
Its inhibition at 25 µg/mL is 78%.

For `N#Cc1c(-c2ccc(-c3ccccc3)cc2)nc(SCc2ccc(-c3nn4c(-c5c(Cl)cccc5Cl)nnc4s3)cc2)[nH]c1=O`, which inhibition at 25 µg/mL is on record?
The inhibition at 25 µg/mL was 82%.

With `N#Cc1c(-c2ccc(Cl)cc2Cl)nc(SCc2ccc(-c3nn4c(-c5ccccc5Cl)nnc4s3)cc2)[nH]c1=O` as the compound, how does the inhibition at 25 µg/mL read?
Its inhibition at 25 µg/mL is 80%.

With `N#Cc1c(-c2ccc(Cl)cc2Cl)nc(SCc2ccc(-c3nn4c(-c5ccccc5)nnc4s3)cc2)[nH]c1=O` as the compound, how does the inhibition at 25 µg/mL read?
The inhibition at 25 µg/mL was 82%.

For `N#Cc1c(-c2ccc(Cl)cc2)nc(SCc2ccc(-c3nn4c(-c5ccccc5)nnc4s3)cc2)[nH]c1=O`, which inhibition at 25 µg/mL is on record?
The inhibition at 25 µg/mL was 62%.

With `N#Cc1c(-c2ccc(-c3ccccc3)cc2)nc(SCc2ccc(-c3nn4c(-c5ccccc5Cl)nnc4s3)cc2)[nH]c1=O` as the compound, how does the inhibition at 25 µg/mL read?
Its inhibition at 25 µg/mL is 81%.

Which inhibition at 25 µg/mL does the source give for `N#Cc1c(-c2ccc(-c3ccccc3)cc2)nc(SCc2ccc(CSc3nc(-c4ccc(-c5ccccc5)cc4)c(C#N)c(=O)[nH]3)cc2)[nH]c1=O` here?
Its inhibition at 25 µg/mL is 85%.

Which inhibition at 25 µg/mL does the source give for `N#Cc1c(-c2ccc(Cl)cc2Cl)nc(SCc2ccc(-c3nn4c(-c5c(Cl)cccc5Cl)nnc4s3)cc2)[nH]c1=O` here?
Its inhibition at 25 µg/mL is 78%.

Which inhibition at 25 µg/mL does the source give for `N#Cc1c(-c2ccccc2Cl)nc(SCc2ccc(-c3nn4c(-c5ccccc5)nnc4s3)cc2)[nH]c1=O` here?
The inhibition at 25 µg/mL was 66%.

For `N#Cc1c(-c2c(Cl)cccc2Cl)nc(SCc2ccc(-c3nn4c(-c5c(Cl)cccc5Cl)nnc4s3)cc2)[nH]c1=O`, which inhibition at 25 µg/mL is on record?
The inhibition at 25 µg/mL was 86%.

For `N#Cc1c(-c2ccccc2)nc(SCc2ccc(-c3nn4c(-c5ccccc5)nnc4s3)cc2)[nH]c1=O`, which inhibition at 25 µg/mL is on record?
Its inhibition at 25 µg/mL is 57%.

For `N#Cc1c(-c2c(Cl)cccc2Cl)nc(SCc2ccc(-c3nn4c(-c5ccccc5)nnc4s3)cc2)[nH]c1=O`, which inhibition at 25 µg/mL is on record?
The inhibition at 25 µg/mL was 60%.

Test system: Escherichia coli
Test: Inhibition of Escherichia coli BL21.19 SecA at 20 ug/ml after 30 mins by malachite green dye-based assay relative to control
Procedure, shortened: as §2

With `N#Cc1c(-c2ccc(Cl)cc2Cl)nc(SCc2ccc(-c3nn4c(-c5ccccc5)nnc4s3)cc2)[nH]c1=O` as the compound, how does the inhibition read?
The inhibition was 72%.

Test system: Bacillus subtilis
Test: Antibacterial activity against Bacillus subtilis at 25 ug/ml after overnight incubation by plate colony counting method relative to control
Format: functional
Procedure, shortened: as §1

With `N#Cc1c(-c2ccc(-c3ccccc3)cc2)nc(SCc2ccc(-c3nn4c(-c5ccccc5)nnc4s3)cc2)[nH]c1=O` as the compound, how does the inhibition at 25 µg/mL read?
Its inhibition at 25 µg/mL is 57%.

With `CCn1cc(C(=O)O)c(=O)c2cc(F)c(N3CCNCC3)cc21` [NORFLOXACIN] as the compound, how does the inhibition at 25 µg/mL read?
The inhibition at 25 µg/mL was 85%.

For `N#Cc1c(-c2c(Cl)cccc2Cl)nc(SCc2ccc(-c3nn4c(-c5ccccc5Cl)nnc4s3)cc2)[nH]c1=O`, which inhibition at 25 µg/mL is on record?
The inhibition at 25 µg/mL was 63%.

For `N#Cc1c(-c2ccc(-c3ccccc3)cc2)nc(SCc2ccc(-c3nn4c(-c5c(Cl)cccc5Cl)nnc4s3)cc2)[nH]c1=O`, which inhibition at 25 µg/mL is on record?
The inhibition at 25 µg/mL was 86%.

With `N#Cc1c(-c2ccc(Cl)cc2Cl)nc(SCc2ccc(-c3nn4c(-c5ccccc5Cl)nnc4s3)cc2)[nH]c1=O` as the compound, how does the inhibition at 25 µg/mL read?
Its inhibition at 25 µg/mL is 92%.

With `N#Cc1c(-c2ccc(Cl)cc2Cl)nc(SCc2ccc(-c3nn4c(-c5ccccc5)nnc4s3)cc2)[nH]c1=O` as the compound, how does the inhibition at 25 µg/mL read?
The inhibition at 25 µg/mL was 90%.

For `N#Cc1c(-c2ccc(Cl)cc2)nc(SCc2ccc(-c3nn4c(-c5ccccc5)nnc4s3)cc2)[nH]c1=O`, which inhibition at 25 µg/mL is on record?
Its inhibition at 25 µg/mL is 51%.

Which inhibition at 25 µg/mL does the source give for `N#Cc1c(-c2ccc(-c3ccccc3)cc2)nc(SCc2ccc(-c3nn4c(-c5ccccc5Cl)nnc4s3)cc2)[nH]c1=O` here?
The inhibition at 25 µg/mL was 88%.

For `N#Cc1c(-c2ccc(-c3ccccc3)cc2)nc(SCc2ccc(CSc3nc(-c4ccc(-c5ccccc5)cc4)c(C#N)c(=O)[nH]3)cc2)[nH]c1=O`, which inhibition at 25 µg/mL is on record?
The inhibition at 25 µg/mL was 62%.

With `N#Cc1c(-c2ccc(Cl)cc2Cl)nc(SCc2ccc(-c3nn4c(-c5c(Cl)cccc5Cl)nnc4s3)cc2)[nH]c1=O` as the compound, how does the inhibition at 25 µg/mL read?
Its inhibition at 25 µg/mL is 86%.

Which inhibition at 25 µg/mL does the source give for `N#Cc1c(-c2ccccc2Cl)nc(SCc2ccc(-c3nn4c(-c5ccccc5)nnc4s3)cc2)[nH]c1=O` here?
Its inhibition at 25 µg/mL is 55%.

For `N#Cc1c(-c2c(Cl)cccc2Cl)nc(SCc2ccc(-c3nn4c(-c5c(Cl)cccc5Cl)nnc4s3)cc2)[nH]c1=O`, which inhibition at 25 µg/mL is on record?
The inhibition at 25 µg/mL was 84%.

For `N#Cc1c(-c2ccccc2)nc(SCc2ccc(-c3nn4c(-c5ccccc5)nnc4s3)cc2)[nH]c1=O`, which inhibition at 25 µg/mL is on record?
The inhibition at 25 µg/mL was 48%.

Which inhibition at 25 µg/mL does the source give for `N#Cc1c(-c2c(Cl)cccc2Cl)nc(SCc2ccc(-c3nn4c(-c5ccccc5)nnc4s3)cc2)[nH]c1=O` here?
Its inhibition at 25 µg/mL is 49%.

— ChEMBL document CHEMBL3994608, “Design, synthesis and antimicrobial activities of thiouracil derivatives containing triazolo-thiadiazole as SecA inhibitors” (Eur J Med Chem, 2017)
